From PubChem
Most compounds without a hit are left out; they make up all but 6.3% or so of the library.
MT1-MMP txn act: MT1-MMP promoter reporter activation – cell-based, luciferase luminescence, primary screen. HT1080 MT1-MMP promoter luciferase reporter, overnight; hits give high values. activation factor at 10 µM. 86,000 compounds, 0.16% hits. AID 750, 2007;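 active means activation factor of at least 2 for MT1-MMP transcription at 10 µM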
M1 antagonist: antagonists of rat M1 muscarinic receptor. AID 628, 2007. Muscarinic acetylcholine receptor M1 (Rattus norvegicus), P08482. CHO-M1 cells, Fluo-4 calcium, ACh EC80 antagonist mode; hits give low values. 64,000 compounds, 3.4% hits. B-score at 10 µM;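 active means calcium fluorescence response, raw or row-and-column corrected B-score, differing from the plate sample mean either way at a set confidence level, mostly lower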
SF1 activator: activators of human SF-1, primary screen, cell-based, CHO-K1, Gal4-SF-1 LBD, luciferase luminescence; 65,000 compounds, 1.9% hits; AID 522, 2006; activation, % at 10 µM; Steroidogenic factor 1 (Homo sapiens), Q13285; CHO-K1 Gal4-SF-1 LBD luciferase reporter; % increase over DMSO SF-1-specific signal;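 active means activation above the mean activation of all tested compounds plus 3 SD, cut at about 50% in these data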
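Test system: CHO-K1 cells with Gal4–hSF-1 LBD chimera plus Gal4-driven luciferase; Input: 4,000 cells/well; Compound: 10 µM only; Times: 20 h compound treatment, 37 °C; Measured by: steady-glow luciferase luminescence, read after 15 min reagent incubation; Measure: percent activation versus DMSO; Control set: DMSO and mock-transfected background; Replicates: one test per compound.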
M1 agonist: M1 muscarinic receptor agonists, primary screen, CHO-M1 cells, Fluo-4 calcium, agonist mode | Muscarinic acetylcholine receptor M1 | Fluo-4 calcium fluorescence; hits give high values | B-score at 10 µM | 64,000 compounds, 3% hits | AID 626, 2007;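 active means fluorescence rise, raw or as B-score row- and column-corrected plate score, outside the 99.7% band of its plate's samples, either direction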
RORA act: activators of orphan receptor RORA, primary screen, cell-based, luminescence; AID 560, 2006; 65,000 compounds, 1.5% hits; Nuclear receptor ROR-alpha (Homo sapiens), P35398; CHO-K1 Gal4-RORA LBD luciferase reporter; percent increase over mock-subtracted basal signal; activation, % at 10 µM;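 active means activation above the mean of all tested compounds plus 3 SD, cut at about 49% in these data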
Target sequence (P35398 whole entry, looked up, the tested form may be a part): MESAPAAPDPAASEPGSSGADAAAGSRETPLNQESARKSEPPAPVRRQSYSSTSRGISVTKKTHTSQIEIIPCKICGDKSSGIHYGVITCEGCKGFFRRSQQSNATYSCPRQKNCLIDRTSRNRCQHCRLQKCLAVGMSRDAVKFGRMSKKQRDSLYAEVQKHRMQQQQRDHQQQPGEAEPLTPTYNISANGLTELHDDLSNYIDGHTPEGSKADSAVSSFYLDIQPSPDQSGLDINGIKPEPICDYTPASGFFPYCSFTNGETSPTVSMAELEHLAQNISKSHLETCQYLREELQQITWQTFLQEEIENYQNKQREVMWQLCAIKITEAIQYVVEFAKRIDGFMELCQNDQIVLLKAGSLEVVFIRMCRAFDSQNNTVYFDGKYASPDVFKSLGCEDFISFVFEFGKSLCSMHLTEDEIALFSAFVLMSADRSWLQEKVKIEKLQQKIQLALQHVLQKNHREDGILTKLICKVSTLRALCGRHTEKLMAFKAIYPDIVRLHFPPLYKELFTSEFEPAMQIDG
M1 antag confirm: rat M1 muscarinic receptor antagonists, confirmation, CHO cells, Fluo-4 calcium, duplicate; shares compounds with M1 antagonist; ACh EC80 antagonism; hits give low values; calcium response (max-min fluorescence) at 10 µM; 1,700 compounds, 43% hits; AID 677, 2007;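 active means calcium response below the same-plate mean of wells given acetylcholine alone at its 80%-effect dose, minus 3 SD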
mGluR4 antag: human mGluR4 response to M1 antagonist hits, M1 allosteric modulator project, cell-based, antagonist mode, secondary assay 1; shares compounds with M1 antagonist; CHO-mGluR4 calcium flux, Fluo-4 fluorescence, glutamate EC80; hits give low values; fluorescence response (max-min) at 10 µM; 1,700 compounds, 0.9% hits; AID 678, 2007;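 active means fluorescence response below the plate's average for near-maximal glutamate wells, less 3 SD of those wells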;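 further: raw unnormalized fluorescence span taken in the window right after glutamate addition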
Large screens that a line does not name were inactive (follow-up assays come after a bar, where shown).

O=C1CC(N2CCN(c3ccc(S(=O)(=O)N4CCOCC4)cc3)CC2)C(=O)N1Cc1ccccc1 (configuration not stated)	M1 antagonist -3.4 | M1 antag confirm 607 | mGluR4 antag inactive
CCC(C)N(C)Cc1cccc(C2(O)CCN(S(=O)(=O)c3ccc(F)cc3)CC2)c1 (configuration not stated)	M1 antagonist -2.1 | M1 antag confirm 468 | mGluR4 antag inactive
CCOC(=O)c1cccc(NC(=O)Cn2c(CC(=O)N3CCCC3)nc3ccccc32)c1	none
Cc1cc(C)n(C(=O)c2cc3c(s2)CCCC3)n1	none (no result: M1 antagonist, SF1 activator, M1 agonist, RORA act)
CCCN(CCC)CCCNC(=O)c1cc2cc3ccc(OC)cc3nc2o1	M1 antagonist -7 | M1 antag confirm 437 | mGluR4 antag inactive
COc1ccc(CN2CCN(S(=O)(=O)c3ccc(NC(C)=O)cc3)CC2)cc1OC	M1 antagonist -2.7 | M1 antag confirm inactive | mGluR4 antag inactive
COC(=O)c1ccc(Oc2nc(Nc3ccc(C)c(C)c3)nc(N(C)C)n2)cc1	none (no result: M1 antagonist, SF1 activator, M1 agonist, RORA act)
Cc1cc(N2CCOCC2)nc2ccc(NC(=O)CCC(=O)N3CCCCC3)cc12	M1 antagonist -2.6 | M1 antag confirm inactive | mGluR4 antag inactive
COc1ccc(O)c(CN2CCN(C/C=C/c3ccccc3)CC2)c1	M1 antagonist -11 | M1 antag confirm 454 | mGluR4 antag inactive
CN(C)c1ccc(-c2nn3c(-c4ccccc4Cl)nnc3s2)cc1	M1 antagonist -5.9 | M1 antag confirm inactive | mGluR4 antag inactive
CCOC(=O)c1cccc(NC(=O)Cn2cnc3c2c(=O)n(C)c(=O)n3C)c1	none
Cc1ccc(S(=O)(=O)Cc2cccc(C(=O)N3CCOCC3)c2)cc1	none
O=C(c1ccco1)N1CCN(CC(=O)N2CCCc3c2c(=O)oc2ccc(O)cc32)CC1	none
COc1cc(OC)nc(NC(=O)COC(=O)C2CCCCC2)n1	none
O=C(c1cccs1)N1CCN(C2CCN(Cc3ccccc3)CC2)CC1	M1 antagonist -4.8 | M1 antag confirm 443 | mGluR4 antag inactive
COc1ccc(-c2noc(CCC(=O)NCC3CCN(Cc4cccc(C)c4)CC3)n2)cc1	M1 antagonist -3.6 (no result: MT1-MMP txn act) | M1 antag confirm 399 | mGluR4 antag inactive
C=CCOn1c(=O)c(-c2ccc(OC)cc2)[n+]([O-])c2ccccc21	none
CCSc1ccccc1C(=O)Nc1cc(C)on1	M1 antagonist -3.8 | M1 antag confirm inactive | mGluR4 antag inactive
O=C(CN(Cc1ccccc1Cl)C(=O)c1ccc(CN2CCOCC2)o1)NCC1CCCO1 (configuration not stated)	none (no result: M1 antagonist, SF1 activator, M1 agonist, RORA act)
COc1ccc(Oc2c(C)oc3c(CN(C)C)c(O)ccc3c2=O)cc1	M1 antagonist -7.5 | M1 antag confirm 371 | mGluR4 antag inactive
O=c1oc2ccccc2cc1-c1nc(-c2cccs2)cs1	none (no result: M1 antagonist, SF1 activator, M1 agonist, RORA act)
Cc1cccc(N2CCN(CCNC(=O)c3cc4c(s3)CS(=O)(=O)C4)CC2)c1C	none (no result: MT1-MMP txn act)
Cc1ccc(Cn2nnc3c(=O)n(CC(=O)N4CCN(c5ccccc5)CC4)cnc32)cc1	M1 antagonist -4.7 | M1 antag confirm inactive | mGluR4 antag inactive
COc1ccc(Cl)cc1C(=O)NCC(c1ccco1)N1CCCC1 (configuration not stated)	M1 antagonist -4.6 | M1 antag confirm 390 | mGluR4 antag inactive
CCOC(=O)C(C)Sc1ncnc2c1nnn2-c1ccc(F)cc1 (configuration not stated)	none
Cn1c(=O)c2c(nc(OCc3cccnc3)n2Cc2c(F)cccc2Cl)n(C)c1=O	M1 antagonist -1.2 | M1 antag confirm 509 | mGluR4 antag inactive
COCCCNC(=O)CCCn1c(=O)c2ccccc2n(CC(=O)Nc2c(C)cc(C)cc2C)c1=O	none
CCOC(=O)C1=C(COc2ccccc2)NC(=O)NC1c1ccc(Cl)cc1 (configuration not stated)	none (no result: M1 antagonist, SF1 activator, M1 agonist, RORA act)
CCN1C=C(Cc2cccs2)C2=C(C1)C(c1cccs1)C(C#N)=C(N)O2 (configuration not stated)	M1 antagonist -3.8 | M1 antag confirm inactive | mGluR4 antag 170
O=C(NCCN1CCOCC1)c1ccc2c(c1)N(Cc1ccccc1F)C(=O)CS2	M1 antagonist -3.8 (no result: MT1-MMP txn act) | M1 antag confirm 172 | mGluR4 antag inactive
COc1ccccc1N=c1oc2cc(O)ccc2cc1C(=O)NCC1CCCO1 (configuration not stated)	none
Oc1ccc(Nc2nc(NCC3CCCO3)c3ccccc3n2)cc1 (configuration not stated)	M1 antagonist -5.7 | M1 antag confirm 483 | mGluR4 antag inactive
COc1ccc(NC(=O)C2CCCO2)cc1 (configuration not stated)	none (no result: M1 antagonist, SF1 activator, M1 agonist, RORA act)
CC1=CC(=C2C(=O)c3ccccc3C2=O)C=C(C)O1	M1 antagonist -1.1, RORA act 57 | M1 antag confirm inactive | mGluR4 antag inactive
Oc1c(CN2CCN(c3ccccn3)CC2)cc(Cl)c2cccnc12	M1 antagonist -1.9 | M1 antag confirm inactive | mGluR4 antag inactive
Cc1cccn2c(=O)c3cc(C(=O)NCCCN4CCCC4=O)n(C)c3nc12	M1 antagonist -3.1 | M1 antag confirm 615 | mGluR4 antag inactive
OCCNc1nc(SCc2ccccc2)nc2sc3c(c12)CCC3	none (no result: M1 antagonist, SF1 activator, M1 agonist, RORA act)
CCC(=O)Nc1ccc(NC(=O)CN2CCCC(C)C2)c(Cl)c1 (configuration not stated)	M1 antagonist -2.8 | M1 antag confirm inactive | mGluR4 antag inactive
COc1ccc(Oc2coc3c(CN(C)C)c(O)ccc3c2=O)cc1	M1 antagonist -3.7 | M1 antag confirm 445 | mGluR4 antag inactive
COC(=O)CSC1=C(C#N)C(c2ccc(F)cc2)CC(=O)N1 (configuration not stated)	M1 antagonist -2.2 | M1 antag confirm inactive | mGluR4 antag inactive
Oc1c(CN2CCCCC2)cc(COCc2ccccc2)c2cccnc12	M1 antagonist -5.4 (no result: MT1-MMP txn act) | M1 antag confirm 410 | mGluR4 antag inactive
CCN(CC)S(=O)(=O)c1ccc(NS(=O)(=O)c2cccc(C)c2)cc1	M1 antagonist -2.6 | M1 antag confirm inactive | mGluR4 antag inactive
CC(C)n1c(SCC(=O)c2ccc3c(c2)OCCO3)nc2c1c(=O)n(C)c(=O)n2C	none
COc1ccc(Cl)cc1NC(=O)C1CCCO1 (configuration not stated)	none
COc1ccc(C2(CN(C(C)=O)C(C)=O)CCCC2)cc1OC	M1 antagonist -14 | M1 antag confirm inactive | mGluR4 antag inactive
CCOC(=O)CCSc1nc(C)cc(C(F)(F)F)c1C#N	none (no result: MT1-MMP txn act)
